# The source made the active and inactive calls. No cut-off for these calls is given here.
# Legend:
# [1] = Selectivity index, ratio of IC50 for mouse NIH/3T3 cells to MIC90 for Klebsiella pneumoniae ATCC 700603; format: toxicity; details: read-out: Selectivity Index
# [2] = Selectivity index, ratio of IC50 for mouse NIH/3T3 cells to MIC90 for Listeria monocytogenes ATCC 7644; format: toxicity; details: read-out: Selectivity Index
# Salmonella typhimurium [3] = assay: Mutagenicity in Salmonella typhimurium TA98 assessed as increase in revertant colonies at 0.156 mg/ml in presence of Sprague-Dawley rat liver S9 fraction by Ames test relative to basal level; format: toxicity; details: salmonella enterica subsp. enterica serovar typhimurium
# Outline: (§1)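 Ames microplate format assay with strains TA98 and TA100, run with and without S9. Positive wells were counted per condition. The run was valid if positive controls gave more than 25 positive wells and negative controls fewer than 8.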
# Salmonella typhimurium [4] = assay: Mutagenicity in Salmonella typhimurium TA100 assessed as increase in revertant colonies at 0.156 mg/ml in presence of Sprague-Dawley rat liver S9 fraction by Ames test relative to basal level; format: toxicity; details: salmonella enterica subsp. enterica serovar typhimurium; outline: as §1
# Staphylococcus aureus [5] = assay: Antibacterial activity against Staphylococcus aureus ATCC 25923 incubated after 24 hrs by resazurin dye based broth microdilution assay; format: functional; details: ATCC 25923, 24 h
# Escherichia coli [6] = assay: Antibacterial activity against Escherichia coli ATCC 35218 incubated after 24 hrs by resazurin dye based broth microdilution assay; format: functional; details: ATCC 35218, 24 h
# Escherichia coli [7] = assay: Antibacterial activity against Escherichia coli ATCC 25922 incubated after 24 hrs by resazurin dye based broth microdilution assay; format: functional; details: ATCC 25922, 24 h
# Klebsiella pneumoniae = assay: Antibacterial activity against Klebsiella pneumoniae ATCC 700603 incubated after 24 hrs by resazurin dye based broth microdilution assay; format: functional; details: Klebsiella pneumoniae, 700603, 24 h
# Enterococcus faecalis [8] = assay: Antibacterial activity against Enterococcus faecalis ATCC 29212 incubated after 24 hrs by resazurin dye based broth microdilution assay; format: functional; details: ATCC 29212, 24 h
# Enterococcus faecalis [9] = assay: Antibacterial activity against Enterococcus faecalis ATCC 51299 incubated after 24 hrs by resazurin dye based broth microdilution assay; format: functional; details: ATCC 51299, 24 h
# Listeria monocytogenes = assay: Antibacterial activity against Listeria monocytogenes ATCC 7644 incubated after 24 hrs by resazurin dye based broth microdilution assay; format: functional; details: ATCC 7644, 24 h
# Pseudomonas aeruginosa = assay: Antibacterial activity against Pseudomonas aeruginosa ATCC 27853 incubated after 24 hrs by resazurin dye based broth microdilution assay; format: functional; details: ATCC 27853, 24 h
# Staphylococcus aureus [10] = assay: Antibacterial activity against Staphylococcus aureus ATCC 25923 assessed as decrease in ATP level at […] ug/ml after 24 hrs by BacTiter-Glo reagent based bioluminescence assay; format: functional
# [11] = tested on: Escherichia coli ATCC 25922; assay: Inhibition of Escherichia coli DNA gyrase assessed as inhibition of enzyme-mediated supercoiling of relaxed pHOT1 DNA substrate after 30 mins by gel electrophoresis method
# Outline: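 E. coli DNA gyrase (1 U) was incubated with relaxed pHOT1 DNA substrate (0.25 µg) for 30 min at 37 °C. Compounds were tested at 15.6, 7.8, 3.9 and 1.95 µg/L. Controls were supercoiled DNA, relaxed DNA, relaxed DNA plus gyrase, and 1% DMSO. Supercoiling was read by agarose gel electrophoresis.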
# NIH3T3 = assay: Cytotoxicity against mouse NIH/3T3 cells assessed as reduction in cell proliferation after 24 hrs by MTT assay; format: cell-based; details: NIH3T3, 24 h
# [12] = Selectivity index, ratio of IC50 for mouse NIH/3T3 cells to MIC90 for Pseudomonas aeruginosa ATCC 27853; format: toxicity; details: read-out: Selectivity Index
# Salmonella typhimurium [13] = assay: Mutagenicity in Salmonella typhimurium TA98 assessed as increase in revertant colonies at 0.3125 mg/ml in presence of Sprague-Dawley rat liver S9 fraction by Ames test relative to basal level; format: toxicity; details: salmonella enterica subsp. enterica serovar typhimurium; outline: as §1
# Salmonella typhimurium [14] = assay: Mutagenicity in Salmonella typhimurium TA98 assessed as increase in revertant colonies at 0.625 mg/ml in presence of Sprague-Dawley rat liver S9 fraction by Ames test relative to basal level; format: toxicity; details: salmonella enterica subsp. enterica serovar typhimurium; outline: as §1
# Salmonella typhimurium [15] = assay: Mutagenicity in Salmonella typhimurium TA98 assessed as increase in revertant colonies at 1.25 mg/ml in presence of Sprague-Dawley rat liver S9 fraction by Ames test relative to basal level; format: toxicity; details: salmonella enterica subsp. enterica serovar typhimurium; outline: as §1
# Salmonella typhimurium [16] = assay: Mutagenicity in Salmonella typhimurium TA98 assessed as increase in revertant colonies at 2.5 mg/ml in presence of Sprague-Dawley rat liver S9 fraction by Ames test relative to basal level; format: toxicity; details: salmonella enterica subsp. enterica serovar typhimurium; outline: as §1
# Salmonella typhimurium [17] = assay: Mutagenicity in Salmonella typhimurium TA98 assessed as increase in revertant colonies at 5 mg/ml in presence of Sprague-Dawley rat liver S9 fraction by Ames test relative to basal level; format: toxicity; details: salmonella enterica subsp. enterica serovar typhimurium; outline: as §1
# Salmonella typhimurium [18] = assay: Mutagenicity in Salmonella typhimurium TA98 assessed as increase in revertant colonies at 0.156 mg/ml in absence of Sprague-Dawley rat liver S9 fraction by Ames test relative to basal level; format: toxicity; details: salmonella enterica subsp. enterica serovar typhimurium; outline: as §1
# Salmonella typhimurium [19] = assay: Mutagenicity in Salmonella typhimurium TA98 assessed as increase in revertant colonies at 0.3125 mg/ml in absence of Sprague-Dawley rat liver S9 fraction by Ames test relative to basal level; format: toxicity; details: salmonella enterica subsp. enterica serovar typhimurium; outline: as §1
# Salmonella typhimurium [20] = assay: Mutagenicity in Salmonella typhimurium TA98 assessed as increase in revertant colonies at 0.625 mg/ml in absence of Sprague-Dawley rat liver S9 fraction by Ames test relative to basal level; format: toxicity; details: salmonella enterica subsp. enterica serovar typhimurium; outline: as §1
# Salmonella typhimurium [21] = assay: Mutagenicity in Salmonella typhimurium TA98 assessed as increase in revertant colonies at 1.25 mg/ml in absence of Sprague-Dawley rat liver S9 fraction by Ames test relative to basal level; format: toxicity; details: salmonella enterica subsp. enterica serovar typhimurium; outline: as §1
# Salmonella typhimurium [22] = assay: Mutagenicity in Salmonella typhimurium TA98 assessed as increase in revertant colonies at 2.5 mg/ml in absence of Sprague-Dawley rat liver S9 fraction by Ames test relative to basal level; format: toxicity; details: salmonella enterica subsp. enterica serovar typhimurium; outline: as §1
# Salmonella typhimurium [23] = assay: Mutagenicity in Salmonella typhimurium TA98 assessed as increase in revertant colonies at 5 mg/ml in absence of Sprague-Dawley rat liver S9 fraction by Ames test relative to basal level; format: toxicity; details: salmonella enterica subsp. enterica serovar typhimurium; outline: as §1
# Salmonella typhimurium [24] = assay: Mutagenicity in Salmonella typhimurium TA100 assessed as increase in revertant colonies at 0.3125 mg/ml in presence of Sprague-Dawley rat liver S9 fraction by Ames test relative to basal level; format: toxicity; details: salmonella enterica subsp. enterica serovar typhimurium; outline: as §1
# Salmonella typhimurium [25] = assay: Mutagenicity in Salmonella typhimurium TA100 assessed as increase in revertant colonies at 0.625 mg/ml in presence of Sprague-Dawley rat liver S9 fraction by Ames test relative to basal level; format: toxicity; details: salmonella enterica subsp. enterica serovar typhimurium; outline: as §1
# Salmonella typhimurium [26] = assay: Mutagenicity in Salmonella typhimurium TA100 assessed as increase in revertant colonies at 1.25 mg/ml in presence of Sprague-Dawley rat liver S9 fraction by Ames test relative to basal level; format: toxicity; details: salmonella enterica subsp. enterica serovar typhimurium; outline: as §1
# Salmonella typhimurium [27] = assay: Mutagenicity in Salmonella typhimurium TA100 assessed as increase in revertant colonies at 2.5 mg/ml in presence of Sprague-Dawley rat liver S9 fraction by Ames test relative to basal level; format: toxicity; details: salmonella enterica subsp. enterica serovar typhimurium; outline: as §1
# Salmonella typhimurium [28] = assay: Mutagenicity in Salmonella typhimurium TA100 assessed as increase in revertant colonies at 5 mg/ml in presence of Sprague-Dawley rat liver S9 fraction by Ames test relative to basal level; format: toxicity; details: salmonella enterica subsp. enterica serovar typhimurium; outline: as §1
# Salmonella typhimurium [29] = assay: Mutagenicity in Salmonella typhimurium TA100 assessed as increase in revertant colonies at 0.156 mg/ml in absence of Sprague-Dawley rat liver S9 fraction by Ames test relative to basal level; format: toxicity; details: salmonella enterica subsp. enterica serovar typhimurium; outline: as §1
# Salmonella typhimurium [30] = assay: Mutagenicity in Salmonella typhimurium TA100 assessed as increase in revertant colonies at 0.3125 mg/ml in absence of Sprague-Dawley rat liver S9 fraction by Ames test relative to basal level; format: toxicity; details: salmonella enterica subsp. enterica serovar typhimurium; outline: as §1
# Salmonella typhimurium [31] = assay: Mutagenicity in Salmonella typhimurium TA100 assessed as increase in revertant colonies at 0.625 mg/ml in absence of Sprague-Dawley rat liver S9 fraction by Ames test relative to basal level; format: toxicity; details: salmonella enterica subsp. enterica serovar typhimurium; outline: as §1
# Salmonella typhimurium [32] = assay: Mutagenicity in Salmonella typhimurium TA100 assessed as increase in revertant colonies at 1.25 mg/ml in absence of Sprague-Dawley rat liver S9 fraction by Ames test relative to basal level; format: toxicity; details: salmonella enterica subsp. enterica serovar typhimurium; outline: as §1
# Salmonella typhimurium [33] = assay: Mutagenicity in Salmonella typhimurium TA100 assessed as increase in revertant colonies at 2.5 mg/ml in absence of Sprague-Dawley rat liver S9 fraction by Ames test relative to basal level; format: toxicity; details: salmonella enterica subsp. enterica serovar typhimurium; outline: as §1
# Salmonella typhimurium [34] = assay: Mutagenicity in Salmonella typhimurium TA100 assessed as increase in revertant colonies at 5 mg/ml in absence of Sprague-Dawley rat liver S9 fraction by Ames test relative to basal level; format: toxicity; details: salmonella enterica subsp. enterica serovar typhimurium; outline: as §1
smiles,measurement,setting,value
CN(C)CCCN1CCN(c2nc3c(cc2F)c(=O)c(C(=O)O)cn3-c2ccc(F)cc2F)CC1,selectivity ratio,[1],54
same,selectivity ratio,[2],54
same,fold change (FC),Salmonella typhimurium [3],0
same,fold change (FC),Salmonella typhimurium [4],0
same,MIC90,Staphylococcus aureus [5],1.95 µg/mL
same,MIC90,Escherichia coli [6],1.95 µg/mL
same,MIC90,Escherichia coli [7],1.95 µg/mL
same,MIC90,Klebsiella pneumoniae,7.8 µg/mL
same,MIC90,Enterococcus faecalis [8],3.9 µg/mL
same,MIC90,Enterococcus faecalis [9],3.9 µg/mL
same,MIC90,Listeria monocytogenes,7.8 µg/mL
same,MIC90,Pseudomonas aeruginosa,7.8 µg/mL
same,Activity,Staphylococcus aureus [10],Active
same,inhibition,[11],Dose-dependent effect
same,IC50,NIH3T3,440 µg/mL
same,selectivity ratio,[12],54
same,fold change (FC),Salmonella typhimurium [13],0.11
same,fold change (FC),Salmonella typhimurium [14],0
same,fold change (FC),Salmonella typhimurium [15],0
same,fold change (FC),Salmonella typhimurium [16],0
same,fold change (FC),Salmonella typhimurium [17],0
same,fold change (FC),Salmonella typhimurium [18],0
same,fold change (FC),Salmonella typhimurium [19],0
same,fold change (FC),Salmonella typhimurium [20],0
same,fold change (FC),Salmonella typhimurium [21],0
same,fold change (FC),Salmonella typhimurium [22],0
same,fold change (FC),Salmonella typhimurium [23],0
same,fold change (FC),Salmonella typhimurium [24],0
same,fold change (FC),Salmonella typhimurium [25],0
same,fold change (FC),Salmonella typhimurium [26],0
same,fold change (FC),Salmonella typhimurium [27],0
same,fold change (FC),Salmonella typhimurium [28],0
same,fold change (FC),Salmonella typhimurium [29],0
same,fold change (FC),Salmonella typhimurium [30],0
same,fold change (FC),Salmonella typhimurium [31],0
same,fold change (FC),Salmonella typhimurium [32],0
same,fold change (FC),Salmonella typhimurium [33],0
same,fold change (FC),Salmonella typhimurium [34],0

# — ChEMBL document CHEMBL3994650, “New 1,4-dihydro[1,8]naphthyridine derivatives as DNA gyrase inhibitors” (Bioorg Med Chem Lett, 2017)
